The structures appear in SMILES notation. ≈ marks a conversion by molar mass, not a printed value. Where only a bound is given, the exact number is not on record here.

Data set [1] deals with Plasmodium falciparum. The data set can be described thus: Antiplasmodial activity against chloroquine-sensitive Plasmodium falciparum D6 by [3H]hypoxanthine uptake. Format: functional, organism-based. The essentials: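 P. falciparum D6 kept in type A+ human erythrocytes (RPMI-1640, NaHCO3, HEPES, hypoxanthine, 10% Albumax II) under 5% O2/5% CO2/90% N2 at 37 °C. Plated at 0.5-1% parasitemia, 1% hematocrit with serial dilutions from 4 mg/mL stock, triplicate; 24 h, then 0.5 μCi [3H]hypoxanthine for 18 h more. Scintillation counting; IC50 by nonlinear regression versus zero-drug controls.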

For data set [2], the system named is Plasmodium falciparum. The data set can be described thus: Antiplasmodial activity against chloroquine-resistant Plasmodium falciparum W2 by [3H]hypoxanthine uptake. Type of data set: functional, organism-based. The essentials:
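P. falciparum W2 grown in type A+ human erythrocytes in RPMI-1640 with NaHCO3, HEPES, hypoxanthine and 10% Albumax II, 5% O2/5% CO2/90% N2, 37 °C. Samples from 4 mg/mL stock tested in triplicate at 0.5-1% parasitemia, 1% hematocrit. After 24 h, 0.5 μCi [3H]hypoxanthine added for 18 h more; IC50 by nonlinear regression, zero-drug controls as 100%.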

Data set [3] can be described thus: Selectivity index, ratio of ED50 for human KB cells to IC50 for chloroquine-sensitive Plasmodium falciparum D6. Format: functional.
Data set [4] is described as follows: Cytotoxicity against human KB cells after 72 hrs. Format: cell-based. To be noted: read-out: ED50.
A short description of data set [5]: Selectivity index, ratio of ED50 for human KB cells to IC50 for chloroquine-resistant Plasmodium falciparum W2. Format: functional.

With `COc1cc([C@H]2OC[C@H]3[C@@H]2CO[C@@H]3c2cc(OC)c(O)c(OC)c2)ccc1O`, the IC50 (usually the concentration that gives 50% inhibition) in the data set on Plasmodium falciparum [1] (D6, 42 h) is > 10 µg/mL.

For the molecule `COc1cc([C@@H]2OC[C@@H]3[C@H]2CO[C@H]3c2cc(OC)c(O)c(OC)c2)cc(OC)c1O`, the 50% inhibitory concentration (IC50) in the data set with Plasmodium falciparum [1] (D6, 42 h) is > 10 µg/mL.

As to `CCCCNC(=O)c1ccccc1`, the half-maximal inhibitory concentration (IC50) with Plasmodium falciparum [1] (D6, 42 h) is > 10 µg/mL.

Consider `COc1cc([C@H]2OC[C@@H]3C(=O)OC[C@@H]32)cc(OC)c1O`, for which the IC50 in the data set with Plasmodium falciparum [1] (D6, 42 h) is > 10 µg/mL.

In the case of `CC(=O)/C=C/[C@@]1(O)C(C)=CC(=O)CC1(C)C`, the IC50 in the data set on Plasmodium falciparum [1] (D6, 42 h) was > 10 µg/mL.

For the molecule `CCCCCC1(O)OC(=O)C(C)=C1C` (stereo unspecified), the IC50 with Plasmodium falciparum [1] (D6, 42 h) was > 10 µg/mL.

For the molecule `C/C=C/c1cc(OC)c(O[C@H](C)[C@@H](O)c2cc(OC)c(OC)c(OC)c2)c(OC)c1` (relative stereo) [POLYSYPHORIN], the half-maximal inhibitory concentration (IC50) in the data set with Plasmodium falciparum [2] was 0.368 µg/mL (≈ 0.879 µM); in the data set on Plasmodium falciparum [1] (D6), 0.404 µg/mL (≈ 0.965 µM). Besides, the “Selectivity Index” value came to 5 in data set [3] and 6 in data set [5]. Moreover, in data set [4], the CC50 at 72 h was 2 µg/mL (≈ 4.78 µM).

With `COc1cc([C@@H]2OC[C@H]3[C@@H]2CO[C@H]3c2ccc(O)c(OC)c2)ccc1O` [(-)-PINORESINOL], the IC50 in the data set on Plasmodium falciparum [1] (D6, 42 h) was > 10 µg/mL.

For `C[C@@H]1CC[C@H]2[C@@H](C)C(=O)O[C@@H]3O[C@@]4(C)CC[C@@H]1[C@]32OO4` [ARTEMISININ], the IC50 in the data set on Plasmodium falciparum [2] is 0.002 µg/mL (≈ 0.00708 µM). Moreover, the “Selectivity Index” value in data set [3] and in data set [5] was >10000 each time. In addition, the CC50 at 72 h in data set [4] is > 20 µg/mL.

For `COc1cc([C@H]2O[C@@H](c3cc(OC)c(OC)c(OC)c3)[C@H](C)[C@H]2C)cc(OC)c1OC` [EPIGRANDISIN], the figures for the half-inhibitory concentration (IC50) with Plasmodium falciparum [2] and with Plasmodium falciparum [1] (D6) were 3.34 µg/mL (≈ 7.72 µM) and > 10 µg/mL, respectively. Moreover, the “Selectivity Index” value in data set [3] is reported as <2; in data set [5] it was 4. Moreover, the CC50 at 72 h in data set [4] worked out at 16 µg/mL (≈ 37 µM).

Regarding `COc1cc([C@@H]2O[C@@H](c3cc(OC)c(OC)c(OC)c3)[C@H](C)[C@H]2C)cc(OC)c1OC` [GRANDISIN], the half-inhibitory concentration (IC50) stood at 1.48 µg/mL (≈ 3.43 µM) with Plasmodium falciparum [2] and 1.51 µg/mL (≈ 3.49 µM) in the data set with Plasmodium falciparum [1] (D6). Besides, the figures for the “Selectivity Index” value in data set [3] and in data set [5] were 7 and 8, respectively. Further, the CC50 at 72 h in data set [4] is 14 µg/mL (≈ 32.4 µM).

`C=C[C@H]1CN2CC[C@H]1C[C@H]2[C@H](O)c1ccnc2ccc(OC)cc12` [QUININE]: the concentration for half-maximal inhibition (IC50) turned out to be 0.041 µg/mL (≈ 0.126 µM) in the data set with Plasmodium falciparum [2] and 0.009 µg/mL (≈ 0.0277 µM) with Plasmodium falciparum [1] (D6). For the same molecule, the “Selectivity Index” value in data set [3] is >2000; in data set [5], >490. The CC50 at 72 h in data set [4] was > 20 µg/mL.

`COc1cc(O)cc2c1C(=O)OOC(C)CCCCC/C=C/2` (stereo unspecified) [RHAPHIDECURPEROXIN]: the half-maximal inhibitory concentration (IC50) was 0.42 µg/mL (≈ 1.37 µM) in the data set with Plasmodium falciparum [2] and 0.54 µg/mL (≈ 1.76 µM) in the data set with Plasmodium falciparum [1] (D6). Moreover, the “Selectivity Index” value in data set [3] is listed as 0.7; in data set [5] it was 1. The CC50 at 72 h in data set [4] came to 4 µg/mL (≈ 13.1 µM).

Regarding `C=CCc1cc(OC)c(O[C@H](C)[C@@H](O)c2cc(OC)c(OC)c(OC)c2)c(OC)c1` [RHAPHIDECURSINOL B], the half-maximal inhibitory concentration (IC50) was found to be 4.68 µg/mL (≈ 11.2 µM) in the data set with Plasmodium falciparum [2] and 5.37 µg/mL (≈ 12.8 µM) in the data set with Plasmodium falciparum [1] (D6). For the same molecule, the “Selectivity Index” value in data set [3] came out at 1; in data set [5] it was 2. In addition, in data set [4], the CC50 at 72 h amounted to 10 µg/mL (≈ 23.9 µM).

The record behind these values is ChEMBL document CHEMBL1150864, “Antimalarial compounds from Rhaphidophora decursiva” (J Nat Prod, 2001).
